Assay results collected from several papers.
Each line is one published result; the experiments were not run side by side.
IKBKB: Inhibitor of nuclear factor kappa-B kinase subunit beta (IKBKB, Homo sapiens, UniProt O14920)
AChE: AChE (Phlebotomus papatasi, UniProt M1F887)
M-phase phosphoprotein 8 chromodomain: M-phase phosphoprotein 8, chromodomain (Homo sapiens, UniProt Q99549)
HTR1A: 5-hydroxytryptamine receptor 1A (HTR1A, Homo sapiens, UniProt P08908)

SMILES	target	assay	IC50 [µM]
COCCOCOc1cc(OCc2ccc(Br)cc2)c(C(=O)/C=C/c2ccc(C(=O)O)cc2)cc1C12CC3CC(CC(C3)C1)C2	IKBKB	enzyme activity, inhibitor, TR-FRET	2.73
CNC(=O)Oc1cccc2c1OC(C)(C)C2	AChE	enzyme activity, inhibitor	0.008
CCN(CCCC[C@H](NC(=O)[C@H](CC(C)C)NC(=O)[C@H](C)NC(=O)[C@H](Cc1ccccc1)NC(=O)c1ccc(N)cc1)C(=O)N[C@@H](CO)C(N)=O)C(C)C	M-phase phosphoprotein 8 chromodomain	cell-free assay, TR-FRET	1.8
COCCOCOc1cc(OCc2cc(F)cc(F)c2)c(C(=O)/C=C/c2ccc(C(=O)O)cc2)cc1C12CC3CC(CC(C3)C1)C2	IKBKB	enzyme activity, inhibitor, TR-FRET	1.83
COc1ncccc1-c1cnn2ccc(N3CCN(C(=O)OC(C)C)CC3)nc12	Alpha-2C adrenergic receptor (ADRA2C, Homo sapiens, UniProt P18825)	cell-free assay	> 30
C=C(C)[C@@H]1CCC(C)=C[C@H]1c1c(O)cc(CCCCC)cc1O	G-protein coupled receptor 52 (GPR52, Homo sapiens, UniProt Q9Y2T5)	cAMP, antagonist	2.45
CCN(CCCC[C@H](NC(=O)[C@H](CC(C)C)NC(=O)[C@H](C)NC(=O)[C@H](Cc1ccccc1)NC(=O)c1ccc(NC)cc1)C(=O)N[C@@H](CO)C(N)=O)C(C)C	M-phase phosphoprotein 8 chromodomain	cell-free assay, TR-FRET	4.4
O=c1c2ccccc2[se]n1-c1ccccc1	Leucine-rich repeat serine/threonine-protein kinase 2 (LRRK2, Homo sapiens, UniProt Q5S007)	enzyme activity, inhibitor, radiometric	2
CCN(CCCC[C@H](NC(=O)[C@H](CC(C)C)NC(=O)[C@H](C)NC(=O)[C@H](Cc1ccccc1)NC(=O)c1cccnc1)C(=O)N[C@@H](CO)C(N)=O)C(C)C	M-phase phosphoprotein 8 chromodomain	cell-free assay, TR-FRET	2.2
CCCCCNC(=N)N/N=C/c1c[nH]c2ccc(OC)cc12	HTR1A	calcium signal, antagonist	0.87
CCOP(=O)(OCC)Oc1ccc2c(C)c(Cl)c(=O)oc2c1	AChE	enzyme activity, inhibitor	0.43
CCN(CCCC[C@H](NC(=O)[C@H](CC(C)C)NC(=O)[C@H](C)NC(=O)[C@H](Cc1ccccc1)NC(=O)c1ccc(N)c(Br)c1)C(=O)N[C@@H](CO)C(N)=O)C(C)C	M-phase phosphoprotein 8 chromodomain	cell-free assay, TR-FRET	0.4
CNC(=O)Oc1cccc2c1OC(C)(C)O2	AChE	enzyme activity, inhibitor	0.015
CCN(CCCC[C@H](NC(=O)[C@H](Cc1ccccc1)NC(=O)[C@H](C)NC(=O)[C@H](Cc1ccccc1)NC(=O)c1cccnc1)C(=O)N[C@@H](CO)C(N)=O)C(C)C	M-phase phosphoprotein 8 chromodomain	cell-free assay, TR-FRET	0.55
CNC(=O)Oc1cccc2ccccc12	AChE	enzyme activity, inhibitor	0.167
O=C(CCCc1ccc(N(CCCl)CCCl)cc1)NCCC1CCN(CCOc2ccc(Oc3c(-c4ccc(O)cc4)sc4cc(O)ccc34)cc2)CC1	Estrogen receptor (ESR1, Homo sapiens, UniProt P03372)	ligand displacement, radioligand	0.037
CC(CCc1ccccc1)NC(C)C(O)c1ccc(O)cc1 (centres unmarked)	HTR1A	ligand displacement, radioligand	3.38
